According to article PMC3986664 (Molecular Metabolism, 2014):
Where a SMILES comes first, the peptide text is derived from it. [ ]: non-standard residue; d: D form. Aib = CC(C)(N)C(=O)O

Legend:
[1] = Measure of maximum solubility; format: physicochemical; conditions: pH 7.4, 10 mM Tris, 4 °C, 48 h, saturated solution, UV 280 nm, single point
In short: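 Saturated peptide solutions made in 10 mM Tris base, pH adjusted to 7.4, held 48 h at 4 °C and at ambient temperature, then pH re-measured. Serially diluted until no visible precipitate and UV absorbance became linear.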

[2] = Long-term stability study, alkaline RP-HPLC; format: physicochemical

Row | Apparent solubility relative to Asp28 [1] | Difference in stability at six months between Asp28 and IUB75 (Δ1) ([2]; Figure 8, trend-line of degradation slopes) [%] | Stability relative to Asp28 ([2]; same pH and ambient temperature, six month study) | Total degradation ([2]; six months, ambient temperature, 1 mg/ml, 20 mM Tris, 0.1% SDS, pH 8.6) | SMILES
1 | doubling in apparent peptide solubility | – | – | – | CSCC[C@H](NC(=O)[C@H](CC(C)C)NC(=O)[C@H](Cc1c[nH]c2ccccc12)NC(=O)[C@H](CCC(N)=O)NC(=O)[C@@H](NC(=O)[C@H](Cc1ccccc1)NC(=O)[C@H](CC(=O)O)NC(=O)[C@H](CCC(N)=O)NC(=O)[C@H](C)NC(=O)[C@H](CCCNC(=N)N)NC(=O)[C@H](CCCNC(=N)N)NC(=O)[C@H](CO)NC(=O)[C@H](CC(=O)O)NC(=O)[C@H](CC(C)C)NC(=O)[C@H](Cc1ccc(O)cc1)NC(=O)[C@H](CCCCN)NC(=O)[C@H](CO)NC(=O)[C@H](Cc1ccc(O)cc1)NC(=O)[C@H](CC(=O)O)NC(=O)[C@H](CO)NC(=O)[C@@H](NC(=O)[C@H](Cc1ccccc1)NC(=O)[C@@H](NC(=O)CNC(=O)[C@H](CCC(N)=O)NC(=O)[C@H](CO)NC(=O)[C@@H](N)Cc1c[nH]cn1)[C@@H](C)O)[C@@H](C)O)C(C)C)C(=O)N[C@@H](CC(=O)O)C(=O)N[C@@H](CCC(=O)O)C(=O)O [Asp28,Glu29]
2 | – | 40 | approximately twice as stable | more than 20% | CSCC[C@H](NC(=O)[C@H](CC(C)C)NC(=O)[C@H](Cc1c[nH]c2ccccc12)NC(=O)[C@H](CCC(N)=O)NC(=O)[C@@H](NC(=O)[C@H](Cc1ccccc1)NC(=O)[C@H](CC(=O)O)NC(=O)[C@H](CCC(N)=O)NC(=O)[C@H](C)NC(=O)[C@H](CCCNC(=N)N)NC(=O)[C@H](CCCNC(=N)N)NC(=O)C(C)(C)NC(=O)[C@H](CC(=O)O)NC(=O)[C@H](CC(C)C)NC(=O)[C@H](Cc1ccc(O)cc1)NC(=O)[C@H](CCCCN)NC(=O)[C@H](CO)NC(=O)[C@H](Cc1ccc(O)cc1)NC(=O)[C@H](CC(=O)O)NC(=O)[C@H](CO)NC(=O)[C@@H](NC(=O)[C@H](Cc1ccccc1)NC(=O)[C@@H](NC(=O)CNC(=O)[C@H](CCC(N)=O)NC(=O)[C@H](CO)NC(=O)[C@@H](N)Cc1c[nH]cn1)[C@@H](C)O)[C@@H](C)O)C(C)C)C(=O)N[C@@H](CC(=O)O)C(=O)N[C@@H](CCC(=O)O)C(=O)O [IUB75] (H-HSQGTFTSDYSKYLD[Aib]RRAQDFVQWLMDE-OH)
